The test system of assay [1] is HeLa. The experiment in a line: Induction of microtubule depolymerization in human HeLa cells at 30 uM incubated for 24 hrs by immunofluorescence microscopy. It counts as functional, cell-based. A digest of the protocol:
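Interphase HeLa cells were treated for 24 h at 30 μM, then the MT network structure was examined by microscopy.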

Assay [2] deals with HeLa. The experiment in a line: Cytotoxicity against human HeLa cells assessed as reduction in cell viability incubated for 48 hrs by WST8 cells. It counts as functional, cell-based. A digest of the protocol:
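HeLa cells were exposed to a range of concentrations for 48 h. Growth was read by WST-8 cell counting, and IC50 values were calculated from the resulting curves.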

Assay [3] deals with HeLa. The experiment in a line: Cytotoxicity against human HeLa cells assessed as cell viability at 100 uM incubated for 48 hrs by WST8 cells relative to control. It counts as functional. Conditions: read-out: Activity. Background: Formazan colour is commonly taken as a measure of viable cells.
The species named for assay [4] is Sus scrofa domesticus. Briefly: Inhibition of porcine brain tubulin polymerization assessed as residual tubulin polymerization at 30 uM in presence of 0.8 M glutamate incubated for 30 mins by SDS-PAGE analysis (reference value: 84.8 +/- 9.9 %). In a few lines:
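Polymer was separated by ultracentrifugation (200,000g, 10 min, 25 °C), tubulin measured by 10% SDS-PAGE densitometry and expressed as % polymerized. Mean ± SD, three independent experiments.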

Assay [5] has as its system HeLa. Briefly: Inhibition of gamma-tubulin in human HeLa cells assessed as abnormal spindle formation at 30 uM incubated for 24 hrs by immunofluorescence microscopy analysis relative to control. It counts as cell-based. A digest of the protocol:
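Exponentially growing HeLa cells were treated with 30 μM for 24 h, then spindle morphology was classified as normal bipolar, bipolar with misaligned chromosomes, or multipolar. More than 100 cells were scored per experiment. Mean ± SD, three independent experiments, with DMSO as control.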

In assay [6] the test system is HeLa. The experiment in a line: Inhibition of gamma-tubulin nucleation in human HeLa cells at 100 uM incubated for 15 mins. It counts as cell-based.
The test system of assay [7] is HeLa. Briefly: Inhibition of gamma-tubulin nucleation in human HeLa cells at 30 uM incubated for 15 mins. It counts as cell-based.
For assay [8], the system named is HeLa. Briefly: Inhibition of gamma-tubulin nucleation in human HeLa cells at 10 uM incubated for 15 mins. It counts as cell-based.
Assay [9] relates to HeLa. The experiment in a line: Induction of microtubule depolymerization in human HeLa cells at 100 nM incubated for 6 hrs by immunofluorescence microscopic method. It counts as functional, cell-based.
The species entered for a further assay is Homo sapiens. The experiment in a line: Inhibition of human gamma tubulin assessed as reduction in GTP binding to gamma-tubulin at 50 uM incubated for 15 mins by alpha-[32P]-GTP binding assay.
Assay [10] deals with HeLa. Briefly: Inhibition of gamma-tubulin nucleation in human HeLa cells at 0.3 uM incubated for 15 mins. It counts as cell-based.
In assay [11] the test system is HeLa. The experiment in a line: Inhibition of gamma-tubulin in human HeLa cells assessed as abnormal spindle formation incubated for 24 hrs by immunofluorescence microscopy analysis. It counts as cell-based.
The subject of assay [12] is HeLa. Briefly: Inhibition of gamma-tubulin in human HeLa cells assessed as abnormal spindle formation at 1 uM incubated for 24 hrs by immunofluorescence microscopy analysis relative to control. It counts as cell-based.
For assay [13], the species on record is Sus scrofa domesticus. The experiment in a line: Induction of porcine brain tubulin polymerization at 10 uM in presence of 0.2 M glutamate incubated for 30 mins by SDS-PAGE analysis (reference value: 36.3 +/- 8.1 %).

This note sets out measurements from ChEMBL document CHEMBL4627401, “Structure Optimization of Gatastatin for the Development of γ-Tubulin-Specific Inhibitor” (ACS Med Chem Lett, 2020).

Activity calls are given as the source filed them. No cut-off for these calls is given here.

As usually defined, the IC50 is the point on the concentration scale where inhibition reaches its midpoint. Usually inhibition stands for the share of the control response that was lost under treatment. For `COc1cc(-c2coc3cc(OCc4ccccc4)c(OCc4ccccc4)cc3c2=O)c(OC)c2c1OC(C)(C)O2`, the result with HeLa [1] was inactive. Also, the IC50 in the assay with HeLa [2] was greater than 100 µM. Besides, the viability at 100 µM with HeLa [3] is 102%. Further, the Activity in the assay filed under Sus scrofa domesticus [4] was in the range of 69 to 92%. In addition, the inhibition result with HeLa [5] was “inactive”.

`COc1cc(-c2coc3cc(OCc4ccccc4)c(OC4CCCCO4)cc3c2=O)c(OC)c2c1OC(C)(C)O2` (centres undefined): the result in the assay on HeLa [1] was inactive. For the same compound, in the assay on HeLa [2], the IC50 is greater than 100 µM. Also, the viability at 100 µM in the assay with HeLa [3] was found to be 101%. Further, in the assay filed under Sus scrofa domesticus [4], the Activity lay in the range of 69 to 92%. In addition, in the assay with HeLa [5], the inhibition entry is “inactive”.

As to `C=CCOc1cc2c(=O)c(-c3cc(OC)c4c(c3OC)OC(C)(C)O4)coc2cc1OCc1ccccc1`, the outcome in the assay on HeLa [1] was inactive. The IC50 with HeLa [2] is greater than 100 µM. Also, the viability at 100 µM in the assay on HeLa [3] worked out at 107%. For the same compound, the Activity in the assay listed under Sus scrofa domesticus [4] is 69 to 92%. For the same compound, in the assay with HeLa [5], the inhibition result is “inactive”.

For the compound `COc1cc(-c2coc3cc(OCc4ccccc4)c(OC4CCCCO4)cc3c2=O)c(OC)c2c1OCO2` (centres undefined), the inhibition result with HeLa [6] was “inactive”. Further, the outcome in the assay on HeLa [1] was inactive. Besides, the IC50 with HeLa [2] is greater than 100 µM. Moreover, the viability at 100 µM in the assay with HeLa [3] was found to be 99.1%. Further, the Activity in the assay listed under Sus scrofa domesticus [4] fell in the range of 69 to 92%.

Turning to `COc1cc2c(=O)c(-c3cc(OC)c4c(c3OC)OC(C)(C)O4)coc2cc1OCc1ccccc1`, the inhibition result in the assay on HeLa [6] and in the assay on HeLa [5] was “inactive” throughout. For the same compound, the result in the assay with HeLa [1] was inactive. Moreover, the IC50 with HeLa [2] is greater than 100 µM. In the assay with HeLa [3], the viability at 100 µM came to 100%. Moreover, the Activity in the assay filed under Sus scrofa domesticus [4] is 69 to 92%.

Consider `COc1cc2c(=O)c(-c3cc(OC)c(OC)c(OC)c3OC)coc2cc1OCc1ccccc1`, for which the inhibition result with HeLa [7] was “Active”. In the assay with HeLa [1], the outcome was inactive. Moreover, the IC50 in the assay on HeLa [2] is greater than 100 µM. For the same compound, the viability at 100 µM in the assay with HeLa [3] amounted to 77.3%. For the same compound, the Activity in the assay filed under Sus scrofa domesticus [4] lay in the range of 69 to 92%. In the assay on HeLa [5], the inhibition was 65%. In addition, in the assay on HeLa [8], the inhibition entry is “inactive”.

For `COc1cc2c(=O)c(-c3ccc4c(c3)OCO4)coc2cc1OCc1ccccc1`, the inhibition result in the assay on HeLa [6] and in the assay on HeLa [5] was “inactive” in each case. The outcome in the assay with HeLa [1] was inactive. The IC50 in the assay with HeLa [2] was greater than 100 µM. The viability at 100 µM in the assay with HeLa [3] turned out to be 101%. Further, in the assay listed under Sus scrofa domesticus [4], the Activity was 69 to 92%.

With `COc1cc2c(c(OC)c1OC)-c1ccc(OC)c(=O)cc1[C@@H](NC(C)=O)CC2`, in the assay on HeLa [9], the outcome was Active.

For the compound `C#CCOc1cc2c(=O)c(-c3cc(OC)c4c(c3OC)OCO4)coc2cc1OCc1ccccc1`, the inhibition entry in the assay with HeLa [7], in the assay filed under Homo sapiens, with HeLa [10] and in the assay with HeLa [12] was “Active” in each case. Besides, the result with HeLa [1] was inactive. For the same compound, the IC50 in the assay on HeLa [2] worked out at 0.8 µM. For the same compound, the inhibition entry in the assay on HeLa [11] was “Dose-dependent effect”. Further, the Activity in the assay listed under Sus scrofa domesticus [4] was in the range of 69 to 92%.

For the compound `COc1cc2c(=O)c(-c3cc(OC)c4c(c3OC)OCO4)coc2cc1OCc1ccccc1`, the inhibition result with HeLa [7], in the assay filed under Homo sapiens and in the assay on HeLa [5] was “Active” in each case. For the same compound, in the assay with HeLa [1], the result was inactive. For the same compound, the IC50 in the assay on HeLa [2] worked out at 10.5 µM. The Activity in the assay filed under Sus scrofa domesticus [4] lay within 69 to 92%. For the same compound, in the assay with HeLa [8], the inhibition entry is “inactive”.

`COc1cc(-c2coc3cc(OCc4ccccc4)c(O)cc3c2=O)c(OC)c2c1OCO2`: the inhibition entry in the assay on HeLa [7] was “Active”. For the same compound, in the assay on HeLa [1], the outcome was inactive. Besides, the 50% inhibitory concentration (IC50) in the assay with HeLa [2] amounted to 5.8 µM. The Activity in the assay filed under Sus scrofa domesticus [4] is 69 to 92%.

With `COc1cc(-c2coc3cc(OCc4ccccc4)c(OCc4ccccc4)cc3c2=O)c(OC)c2c1OCO2`, the inhibition entry in the assay with HeLa [7] and with HeLa [12] was “Active” each time. Also, the result in the assay with HeLa [1] was inactive. In addition, the IC50 with HeLa [2] was determined as 1.1 µM. In addition, in the assay filed under Sus scrofa domesticus [4], the Activity was in the range of 69 to 92%.

As for `CC(=O)O[C@H]1C(=O)[C@@]2(C)[C@H]([C@H](OC(=O)c3ccccc3)[C@]3(O)C[C@H](OC(=O)[C@H](O)[C@@H](NC(=O)c4ccccc4)c4ccccc4)C(C)=C1C3(C)C)[C@]1(OC(C)=O)CO[C@@H]1C[C@@H]2O`, in the assay listed under Sus scrofa domesticus [13], the Activity turned out to be 91.6%. Further, in the assay on HeLa [9], the outcome was Active.

For `C#CCOc1cc2c(=O)c(-c3cc(OC)c4c(c3OC)OC(C)(C)O4)coc2cc1OCc1ccccc1`, the result in the assay with HeLa [1] was inactive. Further, the IC50 in the assay with HeLa [2] was greater than 100 µM. Also, the viability at 100 µM in the assay on HeLa [3] is 102%. For the same compound, the Activity in the assay filed under Sus scrofa domesticus [4] lay within 69 to 92%. Moreover, the inhibition entry in the assay with HeLa [5] is “inactive”.

Consider `C=CCOc1cc2c(=O)c(-c3cc(OC)c4c(c3OC)OCO4)coc2cc1OCc1ccccc1`, for which the inhibition entry in the assay on HeLa [7] is “Active”. Besides, in the assay with HeLa [1], the result was inactive. For the same compound, in the assay with HeLa [2], the IC50 was determined as 9.9 µM. Besides, the Activity in the assay listed under Sus scrofa domesticus [4] was in the range of 69 to 92%.

As to `COc1cc(-c2coc3cc(OCc4ccccc4)c(O)cc3c2=O)c(OC)c2c1OC(C)(C)O2`, in the assay on HeLa [1], the outcome was inactive. The IC50 in the assay with HeLa [2] is greater than 13 µM. In addition, the Activity in the assay listed under Sus scrofa domesticus [4] lay in the range of 69 to 92%. Moreover, the inhibition entry in the assay on HeLa [5] was “inactive”.
